This excerpt belongs to a sample that is enriched for hits.
Lung fibro prol = antiproliferative effect on LL 47 fibroblasts – human, LL 47 cells, CellTiter-Glo luminescence, primary screen | viability, % at 10 µM | LL 47 human lung fibroblast viability, ATP luminescence; hits give low values | AID 719, 2007 | actives 1.1% (n = 85,000);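 active = viability at or below 50% in the single dose screen; inactive = viability above 50%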;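 also: compound exposure lasted 72 h before the ATP readout; 100% = median luminescence of untreated cell-only wells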
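Assay system: human lung fibroblast line LL 47, low passage. Input: 1,150 fibroblasts seeded per well. Times: overnight cell rest, 72 h compound treatment at 37 °C. Evaluation: % viability of median cell-only signal. Technique: luminescent ATP detection, CellTiter-Glo. Control set: cell-only wells, no compound.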
HCT116 PTEN-null = growth suppression of PTEN-null HCT116, primary screen, cell-based, CellTiter-Glo | viability, % at 10 µM | HCT116 PTEN-null viability, 60 h; hits give low values | AID 827, 2007 | actives 1.2% (n = 140,000);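 active = viability at or below a set limit, 4 SD under the median of all tested compounds, cut at about 3.7% in these data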;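 also: PTEN knockout HCT116 line with beta catenin targeted HCT116 as companion control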
HCT116 bCat-KO = primary screen for growth suppressors in beta-catenin knockout HCT116 cells (colon tumor, human); actives 1.5% (n = 140,000); AID 818, 2007; HCT116 beta-catenin knockout viability, CellTiter-Glo, 60 h; hits give low values; viability, % at 10 µM;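 active = viability at or under a set limit, the compound median less 4 SD, cut at about 6% in these data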;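 also: 0% = Hyamine 1622 control at 20 µM and 100% = untreated cell control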
HUVEC inhibit = inhibitors of HUVEC proliferation, primary screen, cell-based, 384-well | CellTiter-Glo luminescence, 72 h; hits give low values | viability, % at 10 µM (by protocol) | actives 1.1% (n = 86,000) | AID 648, 2007;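 active = viability at or below 30%; inactive = viability above 30%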;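 also: 100% = median luminescence of DMSO-only cell control wells on each plate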
PTK2B oligo ant = antagonists of Pyk2 self-association, primary screen, Q293 cells, FERM NanoBiT luminescence, HTS | Protein-tyrosine kinase 2-beta (Homo sapiens), Q14289 | hits give low values | z-score (the deposit names both 25 µM and 10 µM) | actives 0.83% (n = 99,000);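 active = Z-score of -3 or lower, scaled per plate to the spread of control and sample wells; inactive = z-score above -3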;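 also: negative z-score means lost luminescence so less FERM oligomerization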
Target sequence (Q14289 whole entry, looked up): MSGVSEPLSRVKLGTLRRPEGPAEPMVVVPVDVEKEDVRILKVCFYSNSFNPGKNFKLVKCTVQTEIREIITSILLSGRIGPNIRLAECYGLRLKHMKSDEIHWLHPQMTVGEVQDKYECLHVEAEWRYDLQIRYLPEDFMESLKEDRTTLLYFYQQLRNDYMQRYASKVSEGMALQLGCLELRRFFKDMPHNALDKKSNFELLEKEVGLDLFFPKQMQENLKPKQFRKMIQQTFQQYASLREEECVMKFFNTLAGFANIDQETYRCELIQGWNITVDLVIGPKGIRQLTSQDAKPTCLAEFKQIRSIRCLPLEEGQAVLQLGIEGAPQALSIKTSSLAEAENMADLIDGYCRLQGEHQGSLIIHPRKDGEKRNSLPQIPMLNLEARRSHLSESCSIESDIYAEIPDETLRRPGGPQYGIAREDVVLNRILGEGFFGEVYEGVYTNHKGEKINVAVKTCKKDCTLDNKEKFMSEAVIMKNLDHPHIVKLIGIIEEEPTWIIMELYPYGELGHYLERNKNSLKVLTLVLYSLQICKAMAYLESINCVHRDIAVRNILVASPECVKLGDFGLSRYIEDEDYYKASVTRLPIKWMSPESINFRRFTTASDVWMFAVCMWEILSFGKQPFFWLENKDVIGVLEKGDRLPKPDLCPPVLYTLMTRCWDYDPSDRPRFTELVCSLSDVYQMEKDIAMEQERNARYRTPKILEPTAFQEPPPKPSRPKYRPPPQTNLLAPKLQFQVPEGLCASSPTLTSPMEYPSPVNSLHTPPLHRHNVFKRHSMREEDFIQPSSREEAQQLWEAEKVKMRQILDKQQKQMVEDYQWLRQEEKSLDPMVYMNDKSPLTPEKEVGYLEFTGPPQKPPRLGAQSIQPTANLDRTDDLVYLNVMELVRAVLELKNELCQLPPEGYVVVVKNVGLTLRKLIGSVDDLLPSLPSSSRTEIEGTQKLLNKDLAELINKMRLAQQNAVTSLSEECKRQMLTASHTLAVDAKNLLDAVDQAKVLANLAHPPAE
H69AR growth 86K = proliferation blockers of H69AR lung cancer cells, primary screen, cell-based, human, 86K library. H69AR lung tumor viability, ATP luminescence, 72 h; hits give low values. viability, % at 10 µM. actives 6% (n = 85,000). AID 598, 2007;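 active = viability at or below 40%; inactive = viability above 40%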;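 also: multidrug resistant small cell line overexpressing MRP-1 efflux transporter; 100% = mean luminescence of untreated control wells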
Numbers without * were called inactive; / = no result shown.

SMILES	Lung fibro prol	HCT116 PTEN-null	HCT116 bCat-KO	HUVEC inhibit	PTK2B oligo ant	H69AR growth 86K
OCCN1CCN(CCCc2c3c(cc4c2CCC4)CCC3)CC1	/	79	74	/	/	/
CC(=O)Nc1cc(ON=C(C)C)cc([N+](=O)[O-])c1	/	93	92	/	/	/
Cc1cccnc1NC(=O)c1ccccc1NC(=O)C(C)(C)C	/	99	91	103	1.1	102
CCN(CCNC(=O)C1CCCN(Cc2nc(-c3ccc(OC)cc3)oc2C)C1)c1ccccc1 (configuration not stated)	/	13	13	4.7*	-0.22	32*
CCn1c(/C=C/N(C)c2ccccc2)[n+](CC)c2ccc(Cl)cc21	/	5	3.8*	/	0.53	/
CCN(C(=O)COC(=O)c1cc(-c2cccc3ccccc23)nc2ccccc12)C1CCS(=O)(=O)C1 (configuration not stated)	/	102	93	/	/	/
N#CC1=C(N)Nc2ncnn2C1c1ccc(F)cc1 (configuration not stated)	/	106	93	/	0.15	/
Cc1ccc(S(=O)(=O)N2CCCOC2CNC(=O)C(=O)NCc2ccncc2)cc1 (configuration not stated)	/	89	90	/	/	/
COCCn1c(-c2ccc(-c3ccccc3Cl)o2)nc2c1c(=O)[nH]c(=O)n2CC(C)C	60	61	62	37	-0.53	18*
CCOc1ccc(C(=O)N2CCC(C(=O)c3ccc4c(c3)OCCO4)CC2)cc1	90	63	52	76	-2.6	93
CCOc1ccc(C(=O)N/N=C(\c2ccccc2)c2ccccn2)cc1	/	2.6*	3.7*	/	-0.79	/
CCOC(=O)N1CCC(N2CCN(S(=O)(=O)c3ccc(C)cc3)CC2)CC1	94	100	91	92	0.77	29*
C=CCn1c(SCC(=O)c2[nH]c(C)c(C(=O)OCC)c2C)nc2scc(-c3ccc(OC)c(OC)c3)c2c1=O	/	0.8*	1.0*	/	/	/
CCCN(CCC)S(=O)(=O)c1ccc(C(=O)Nc2nc3c(s2)CCc2ccccc2-3)cc1	/	2.9*	3.1*	/	/	/
CCOC(=O)N1CCc2c(sc(NC(=O)c3ccc(S(=O)(=O)N4CCCC4)cc3)c2C#N)C1	38*	77	83	64	/	13*
O=c1[nH]c2cc3c(cc2cc1CN(CC1CCCO1)S(=O)(=O)c1ccc(Cl)cc1)OCCO3 (configuration not stated)	95	7	15	74	-1.2	12*
CCOC(=O)C(C)Sc1ncc(-c2ccc(Cl)cc2)cn1 (configuration not stated)	/	100	95	/	0.21	/
O=C(Cc1cccs1)N/N=C/C(Br)=C/c1ccccc1	/	61	76	/	-0.21	/
Cc1cc(C)nc(-n2nc(C)cc2NC(=O)CNCc2ccccc2)n1	95	90	91	89	0.33	48
c1ccc2c(-c3nnc(SCc4cn5ccccc5n4)o3)c[nH]c2c1	119	105	95	89	-0.42	63
CCOC(=O)Cc1c(C)nc2cc(-c3ccc(Cl)cc3)[nH]n2c1=O	96	85	82	78	1.5	104
O=C(CSc1nnc(-c2cccs2)n1-c1ccccc1)c1ccc2c(c1)OCCO2	77	/	/	34	-0.87	17*
Cc1ccccc1-c1noc(-c2ccc(Cl)cc2)n1	99	77	67	97	0.43	91
O=C(OC[C@@H]1CCCN2CCCC[C@H]12)c1cc2ccccc2oc1=O	/	102	104	/	/	/
Cn1c(SCC(=O)Nc2ccc(N3CCOCC3)cc2)nnc1-c1ccccc1	105	119	107	15*	0.6	86
SMILES	Lung fibro prol	HCT116 PTEN-null	HCT116 bCat-KO	HUVEC inhibit	PTK2B oligo ant	H69AR growth 86K
COc1c(Cl)cc(Cl)cc1/C=C/C(=O)c1ccc(NC(=O)c2cccs2)cc1	/	1.8*	2.6*	/	/	/
COc1cc(CC(C#N)(CO)c2nc3ccccc3[nH]2)ccc1OC(F)F (configuration not stated)	/	78	84	/	0.28	/
Cc1ccc(-c2nn3c(C)nnc3s2)cc1NC(=O)c1ccc(Br)o1	103	86	85	79	/	85
COc1ccc(O)c(-c2[nH]ncc2C(=O)c2ccccc2)c1	103	97	106	100	-3.5*	97
CCC(CC)C(=O)Nc1cc(C)c2c(=O)oc3ccccc3c2n1	98	54	61	79	/	52
CCCCCCn1c2c(c(=N)c3c1CCC3)CCC2	67	6	5.2*	92	-0.39	26*
c1ccc(-c2nnc3n2N=C(c2ccc4c(c2)OCO4)CS3)nc1	97	106	100	95	-0.17	79
O=C(CSCc1ccccc1Cl)Nc1c[nH]c(=O)[nH]c1=O	/	98	96	/	/	/
COc1ccc(NC(=O)/C(Cl)=C(/Cl)S(=O)(=O)Cc2ccccc2)cn1	4.7*	3.0*	4.5*	125	-0.38	1.9*
CCc1ccc(-c2nc(CN3CCC(C(=O)NCc4ccc(F)cc4)CC3)c(C)o2)cc1	96	51	43	14*	-0.78	3.3*
O=C(c1cccc(Cl)c1)c1nn(-c2ccccc2)c(=O)cc1C(F)(F)F	/	1.1*	2.5*	/	-2.3	/
COc1cccc(C(=O)CSc2nnc(-c3cc(OC)cc(OC)c3)o2)c1	97	100	97	24*	0.08	8.7*
CCOC(=O)Cn1c(=O)c2c(nc(N3CCOCC3)n2C)n(C)c1=O	99	95	93	105	1.2	68
CN(C)CCCN1c2ccccc2Sc2ccc(C(F)(F)F)cc21	41*	13	11	47	/	1.5*
CCOc1cc(-c2cc(-c3ccc(C)o3)nc(N)c2C#N)ccc1O	83	58	60	52	-1.3	12*
Cn1c(-c2ccc(F)cc2)cnc1NCc1ccccc1	93	80	73	94	0.01	74
N=c1n(Cc2ccccc2)c2ccccc2n1CC(O)c1ccccc1 (configuration not stated)	88	48	37	89	1.1	38*
Cc1cccc(C)c1NC(=O)CSCC(=O)c1ccc(O)c(O)c1	79	53	32	63	-0.25	18*
Cc1cccc2sc(NNC(=O)c3ccc(S(=O)(=O)N4CCc5ccccc5C4)cc3)nc12	/	5	3.7*	/	/	/
COc1ccc(C2C(=O)N(CCc3ccccc3)CC(=O)N2C2CCCC2)cc1 (configuration not stated)	87	69	81	89	2.8	35*
CCN(CC(=O)Nc1ccc(NC(C)=O)cc1)c1ccc(C(F)(F)F)cn1	/	90	92	/	/	/
O=C(CSCCSCC(=O)c1ccco1)c1ccco1	94	104	101	87	/	85
